Results taken from ChEMBL document CHEMBL1135830, “NMR-based modification of matrix metalloproteinase inhibitors with improved bioavailability” (J Med Chem, 2002).

Experiments:
Stromelysin-1 [1] = molecular target: T1, Stromelysin-1 (Homo sapiens, UniProt P08254); test: Inhibition of Stromelysin (MMP-3); parameters: species or system Rattus norvegicus
Stromelysin-1 [2] = molecular target: T1, Stromelysin-1; test: Binding to stromelysin (MMP-3) in place of acetohydroxamic acid.; parameters: species or system Rattus norvegicus
Outline: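 Binding detected by sensitivity-enhanced 15N HSQC on uniformly 15N-labeled stromelysin catalytic domain (residues 81-256), 0.3 mM protein in H2O/D2O 9:1 Tris buffer 50 mM pH 7.0, 20 mM CaCl2, 0.05% sodium azide. Ligands added from perdeuterated DMSO, screened at 25.0 mM each; spectra with versus without compound compared for shifts at 500 MHz.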

Stromelysin-1 [3] = molecular target: T1, Stromelysin-1; test: Binding to stromelysin (MMP-3) in the presence of 1-Napthohydroxamate; parameters: species or system Rattus norvegicus
Outline: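 Catalytic domain of stromelysin (residues 81-256), uniformly ¹⁵N-labeled, at 0.3 mM in H₂O/D₂O (9/1) with 50 mM Tris pH 7.0, 20 mM CaCl₂ and 0.05% sodium azide. Compounds were added from perdeuterated DMSO solutions. Binding was detected as changes in sensitivity-enhanced ¹⁵N HSQC spectra (500 MHz), recorded with and without compound.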

Stromelysin-1 [4] = molecular target: T1, Stromelysin-1; test: Binding to stromelysin (MMP-3) in the presence of acetohydroxamic acid; parameters: species or system Rattus norvegicus
Outline: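 Uniformly 15N-labeled stromelysin catalytic domain (residues 81-256) at 0.3 mM in 50 mM Tris, pH 7.0, H2O/D2O 9/1, with 20 mM CaCl2 and 0.05% sodium azide. Sensitivity-enhanced 15N HSQC spectra were recorded at 500 MHz with and without compound added in perdeuterated DMSO. Binding was read from changes in the HSQC spectrum.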

[5] = Cmax was determined; format: ADME, organism-based; settings: in vivo
Outline: (§1)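 Rats (4 per compound, across two studies) dosed orally at 30 mg/kg in hydroxypropyl methyl cellulose. Tail-vein blood drawn at intervals over 7 h, deproteinated with 2 volumes methanol containing 0.1% acetic acid. Drug level in the extract quantified by bioassay against recombinant stromelysin.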

Rattus norvegicus = test: Bioavailability after peroral administration at 30 mg/kg against Stromelysin in rat; format: ADME, organism-based; outline: as §1
[6] = Half-life period was determined; format: ADME; outline: as §1

T1 sequence (P08254 whole entry): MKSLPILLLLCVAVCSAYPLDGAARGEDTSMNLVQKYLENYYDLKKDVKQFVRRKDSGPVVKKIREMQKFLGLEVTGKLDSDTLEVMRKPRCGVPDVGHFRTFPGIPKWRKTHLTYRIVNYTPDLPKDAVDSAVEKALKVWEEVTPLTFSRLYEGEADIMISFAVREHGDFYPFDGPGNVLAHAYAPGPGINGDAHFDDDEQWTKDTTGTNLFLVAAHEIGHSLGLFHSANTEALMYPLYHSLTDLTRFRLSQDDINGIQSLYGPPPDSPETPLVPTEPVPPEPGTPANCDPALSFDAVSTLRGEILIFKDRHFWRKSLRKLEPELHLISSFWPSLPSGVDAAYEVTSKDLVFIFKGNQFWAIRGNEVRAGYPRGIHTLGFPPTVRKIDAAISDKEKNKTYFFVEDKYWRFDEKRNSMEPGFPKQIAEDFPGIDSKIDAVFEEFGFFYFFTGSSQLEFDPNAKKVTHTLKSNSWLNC

## N#Cc1ccc(-c2ccc(OCc3ccc4ccccc4c3C(=O)NO)cc2)cc1
Stromelysin-1 [1]
  IC50: > 10 µM

## CCOC(=O)NO [ETHYL HYDROXYCARBAMATE]
Stromelysin-1 [2]
  Kd: > 25000 µM

## O=C(NO)c1ccccc1 [BENZOHYDROXAMATE]
Stromelysin-1 [2]
  Kd: 7000 µM

## O=C(O)CCS [MERCAPTOPROPIONIC ACID]
Stromelysin-1 [2]
  Kd: 3000 µM

## O=C(NO)c1cccc2ccccc12
Stromelysin-1 [2]
  Kd: 50 µM
Stromelysin-1 [1]
  IC50: 50 µM

## COc1ccc(-c2ccc(S(=O)(=O)NCCc3ccc4ccccc4c3C(=O)NO)cc2)cc1
Stromelysin-1 [1]
  IC50: 10 µM

## Oc1ccc(-c2ccc(O)cc2)cc1
Stromelysin-1 [3]
  Kd: 150 µM

## O=C(O)c1ccccc1O [SALICYLIC ACID]
Stromelysin-1 [2]
  Kd: > 25000 µM

## N#Cc1ccc(-c2ccc(O)cc2)cc1
Stromelysin-1 [4]
  Kd: < 50 µM
Stromelysin-1 [3]
  Kd: < 50 µM

## c1ccc(-c2ccncc2)cc1
Stromelysin-1 [3]
  Kd: 900 µM

## SCc1cccs1
Stromelysin-1 [2]
  Kd: 150 µM

## N#Cc1ccc(-c2ccc(OCCOc3ccc4ccccc4c3C(=O)NO)cc2)cc1
[5]
  Cmax: 28 µM
Rattus norvegicus
  IC50: 0.34 µM
[6]
  half-life: 2 h

## CC(=O)c1ccccn1
Stromelysin-1 [2]
  Kd: > 25000 µM

## CCOC(=O)CC(=O)C(F)(F)F
Stromelysin-1 [2]
  Kd: > 25000 µM

## N#Cc1ccc(-c2ccc(OCCC(=O)NO)cc2)cc1
Rattus norvegicus
  IC50: 0.057 µM

## NC(=O)NO [HYDROXYUREA]
Stromelysin-1 [2]
  Kd: > 25000 µM

## N#CCc1cccc(-c2ccc(S(=O)(=O)CCOc3ccc4ccccc4c3C(=O)NO)cc2)c1
Stromelysin-1 [1]
  IC50: 0.062 µM

## O=C(CC(=O)C(F)(F)F)c1ccccc1
Stromelysin-1 [2]
  Kd: > 25000 µM

## N#Cc1ccc(-c2ccc(OCCCOc3ccc4ccccc4c3C(=O)NO)cc2)cc1
Stromelysin-1 [1]
  IC50: 10 µM

## NC(=O)c1ccccc1O [SALICYLAMIDE]
Stromelysin-1 [2]
  Kd: > 25000 µM
